Data set [1] relates to NAMALVA. The experiment in a line: Antiproliferative activity against human NAMALWA cells after 72 hrs by CCK8 assay. In kind it is functional, cell-based. Put shortly: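 Cells seeded 3,000/well in RPMI-1640 with 10% FBS at 37 °C, 5% CO2, for 4 h, then exposed to compound for 72 h. Concentrations 1.25 to 40 µM, each in five replicates. Cell number set to give an absorbance of 0.5–1.2 at 450 nm. CCK-8 read-out at 450 nm; IC50 fitted by curve fitting; values are the mean of at least three separate experiments.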
Background: Tetrazolium assays rely on reduction of a dye to a coloured formazan, in cell work by metabolically active cells.

In data set [2] the target is T1, Tyrosine-protein kinase JAK3 (Homo sapiens, UniProt P52333).
T1 sequence (P52333 whole entry): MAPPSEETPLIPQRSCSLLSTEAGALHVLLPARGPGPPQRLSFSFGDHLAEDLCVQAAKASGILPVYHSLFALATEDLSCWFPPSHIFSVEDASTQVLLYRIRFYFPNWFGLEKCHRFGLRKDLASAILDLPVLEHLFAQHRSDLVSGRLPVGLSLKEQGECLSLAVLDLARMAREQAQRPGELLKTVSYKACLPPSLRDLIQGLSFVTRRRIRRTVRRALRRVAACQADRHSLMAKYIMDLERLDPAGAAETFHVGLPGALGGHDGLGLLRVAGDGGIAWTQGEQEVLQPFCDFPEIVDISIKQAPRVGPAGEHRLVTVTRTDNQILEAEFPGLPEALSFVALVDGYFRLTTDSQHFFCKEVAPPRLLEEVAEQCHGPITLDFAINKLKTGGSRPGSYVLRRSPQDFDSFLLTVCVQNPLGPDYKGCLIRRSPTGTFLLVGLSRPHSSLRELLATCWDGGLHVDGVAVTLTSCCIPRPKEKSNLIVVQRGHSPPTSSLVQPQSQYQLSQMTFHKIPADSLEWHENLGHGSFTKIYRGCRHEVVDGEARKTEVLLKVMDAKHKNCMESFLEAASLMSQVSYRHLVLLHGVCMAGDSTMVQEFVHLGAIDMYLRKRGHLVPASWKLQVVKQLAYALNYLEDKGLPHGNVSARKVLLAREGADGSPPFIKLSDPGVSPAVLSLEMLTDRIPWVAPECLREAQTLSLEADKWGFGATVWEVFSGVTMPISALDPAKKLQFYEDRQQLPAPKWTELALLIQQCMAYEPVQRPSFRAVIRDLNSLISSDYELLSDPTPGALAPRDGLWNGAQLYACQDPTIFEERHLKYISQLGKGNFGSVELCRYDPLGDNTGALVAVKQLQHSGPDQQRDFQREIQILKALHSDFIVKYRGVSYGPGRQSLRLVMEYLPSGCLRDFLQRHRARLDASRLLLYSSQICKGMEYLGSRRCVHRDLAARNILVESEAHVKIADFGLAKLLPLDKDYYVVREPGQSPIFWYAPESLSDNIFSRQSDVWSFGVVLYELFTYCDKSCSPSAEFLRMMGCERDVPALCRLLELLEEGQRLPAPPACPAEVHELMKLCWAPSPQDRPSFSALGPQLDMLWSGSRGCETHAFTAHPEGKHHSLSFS
The data set is described as follows: Inhibition of recombinant human N-terminal GST-tagged JAK3 (781-end residues) expressed in baculovirus infected Sf9 cells using poly (4:1 Glu, Tyr) peptide as substrate after 60 mins by ADP-Glo assay. The gist of the method:
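ADP-Glo luminescent kinase assay with commercial JAK3 kinase enzyme system, in 1× kinase buffer, compounds at 0.1–1000 nM. The kinase reaction ran for 60 min at room temperature, followed by ADP-Glo reagent for 40 min to stop the reaction and deplete ATP, then detection reagent for 30 min. Luminescence was read and curves were fitted to give IC50.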

For data set [3], the target named is Epidermal growth factor receptor (Homo sapiens, UniProt P00533, T790M). The experiment in a line: Inhibition of recombinant human N-terminal GST-tagged EGFR T790M mutant (695-end residues) expressed in baculovirus infected Sf9 cells using poly (4:1 Glu, Tyr) peptide as substrate after 60 mins by ADP-Glo assay. The gist of the method: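 ADP-Glo luminescent kinase assay in 1× kinase buffer with compounds at 0.1 to 1000 nM. The kinase reaction ran 60 min at room temperature, then ADP-Glo reagent stopped it and depleted ATP (40 min, RT). Detection reagent converted ADP to ATP for luciferase read-out (30 min, RT). IC50 came from curve fitting.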

Data set [4] addresses T2, Tyrosine-protein kinase BTK (Homo sapiens, UniProt Q06187). The data set is described as follows: Inhibition of full length recombinant human N-terminal His-tagged BTK expressed in baculovirus infected Sf9 cells using poly (4:1 Glu, Tyr) peptide as substrate after 60 mins by ADP-Glo assay. (In ADP-Glo the light output rises with the ADP produced.)
In data set [5] the test system is Ramos. The data set is described as follows: Antiproliferative activity against human Ramos cells after 72 hrs by CCK8 assay. In kind it is functional, cell-based.
Data set [6] concerns Raji. The experiment in a line: Antiproliferative activity against human Raji cells after 72 hrs by CCK8 assay. In kind it is functional, cell-based.
For data set [7], the system named is NAMALVA. The experiment in a line: Induction of apoptosis in human NAMALWA cells assessed as early apoptotic cells at 2 uM after 48 hrs by Annexin V-FITC/propidium iodide staining based flow cytometry (reference value: 0%). Type of data set: functional. (In general: In flow cytometry, cells or beads pass a laser one at a time.)
The test system of data set [8] is NAMALVA. The experiment in a line: Induction of apoptosis in human NAMALWA cells assessed as early apoptotic cells at 1 uM after 48 hrs by Annexin V-FITC/propidium iodide staining based flow cytometry (reference value: 0%). Type of data set: functional.
The test system of data set [9] is NAMALVA. The experiment in a line: Induction of apoptosis in human NAMALWA cells assessed as late apoptotic cells at 1 uM after 48 hrs by Annexin V-FITC/propidium iodide staining based flow cytometry (reference value: 0%). Type of data set: functional.
In data set [10] the test system is NAMALVA. The data set is described as follows: Induction of apoptosis in human NAMALWA cells assessed as necrotic cells at 1 uM after 48 hrs by Annexin V-FITC/propidium iodide staining based flow cytometry (reference value: 4.05%). Type of data set: functional.
In data set [11] the target is T2, Tyrosine-protein kinase BTK. The experiment in a line: Inhibition of BTK phosphorylation in human NAMALWA cells after 48 hrs by Western blot method. Type of data set: cell-based. The gist of the method:
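NAMALWA cells were treated at 1, 5 and 10 µM for 48 h and lysed; lysates were cleared at 14,000 g for 15 min at 4 °C. 50 µg protein was resolved on 8–12% SDS-PAGE and transferred to PVDF. The membrane was blocked in 5% skim milk for 2 h at room temperature, then probed overnight at 4 °C for BTK and p-BTK. Detection was by ECL.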

Data set [12] concerns NAMALVA. The experiment in a line: Induction of apoptosis in human NAMALWA cells assessed as morphological changes at 5 uM by acridine orange/ethidium bromide staining based phase contrast microscopic assay. Type of data set: functional, cell-based.
For data set [13], the system named is NAMALVA. The experiment in a line: Induction of apoptosis in human NAMALWA cells assessed as necrotic cells at 2 uM after 48 hrs by Annexin V-FITC/propidium iodide staining based flow cytometry (reference value: 4.05%). Type of data set: functional.
Data set [14] has as its system NAMALVA. The experiment in a line: Induction of apoptosis in human NAMALWA cells assessed as necrotic cells at 5 uM after 48 hrs by Annexin V-FITC/propidium iodide staining based flow cytometry (reference value: 4.05%). In kind it is functional.
Data set [15] has as its system Raji. The data set is described as follows: Potency index, ratio of ibrutinib IC50 to compound IC50 for antiproliferative activity against human Raji cells. In kind it is functional.
The test system of data set [16] is NAMALVA. The data set is described as follows: Induction of apoptosis in human NAMALWA cells assessed as early apoptotic cells at 5 uM after 48 hrs by Annexin V-FITC/propidium iodide staining based flow cytometry (reference value: 0%). Type of data set: functional.
Data set [17] has as its system NAMALVA. The data set is described as follows: Potency index, ratio of ibrutinib IC50 to compound IC50 for antiproliferative activity against human NAMALWA cells. Type of data set: functional.
The subject of data set [18] is NAMALVA. The data set is described as follows: Induction of apoptosis in human NAMALWA cells assessed as late apoptotic cells at 2 uM after 48 hrs by Annexin V-FITC/propidium iodide staining based flow cytometry (reference value: 0%). Type of data set: functional.
Data set [19] relates to NAMALVA. The data set is described as follows: Induction of apoptosis in human NAMALWA cells assessed as late apoptotic cells at 5 uM after 48 hrs by Annexin V-FITC/propidium iodide staining based flow cytometry (reference value: 0%). In kind it is functional.
For data set [20], the system named is PBMC. The data set is described as follows: Cytotoxicity against human PBMC assessed as morphological changes at 5 to 20 uM after 24 hrs by acridine orange/ethidium bromide staining based phase contrast microscopic method. In kind it is cell-based. Put shortly: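 PBMC were isolated from a healthy adult 's venous blood (ACD anticoagulant) by Lymphoprep density separation, washed in PBS and seeded at 200,000–250,000 cells/well. Treated in RPMI-1640 with 10% FBS at 37 °C, 5% CO2, for 24 h, with five replicates per concentration. Morphology was checked by phase-contrast microscopy and AO/EB staining; live cells were counted manually in a counting chamber.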

Active and inactive are the calls of the source. The rule behind the calls is not given here.

Usually IC50 stands for the point on the concentration scale where inhibition reaches its midpoint.

T2 sequence (Q06187 whole entry): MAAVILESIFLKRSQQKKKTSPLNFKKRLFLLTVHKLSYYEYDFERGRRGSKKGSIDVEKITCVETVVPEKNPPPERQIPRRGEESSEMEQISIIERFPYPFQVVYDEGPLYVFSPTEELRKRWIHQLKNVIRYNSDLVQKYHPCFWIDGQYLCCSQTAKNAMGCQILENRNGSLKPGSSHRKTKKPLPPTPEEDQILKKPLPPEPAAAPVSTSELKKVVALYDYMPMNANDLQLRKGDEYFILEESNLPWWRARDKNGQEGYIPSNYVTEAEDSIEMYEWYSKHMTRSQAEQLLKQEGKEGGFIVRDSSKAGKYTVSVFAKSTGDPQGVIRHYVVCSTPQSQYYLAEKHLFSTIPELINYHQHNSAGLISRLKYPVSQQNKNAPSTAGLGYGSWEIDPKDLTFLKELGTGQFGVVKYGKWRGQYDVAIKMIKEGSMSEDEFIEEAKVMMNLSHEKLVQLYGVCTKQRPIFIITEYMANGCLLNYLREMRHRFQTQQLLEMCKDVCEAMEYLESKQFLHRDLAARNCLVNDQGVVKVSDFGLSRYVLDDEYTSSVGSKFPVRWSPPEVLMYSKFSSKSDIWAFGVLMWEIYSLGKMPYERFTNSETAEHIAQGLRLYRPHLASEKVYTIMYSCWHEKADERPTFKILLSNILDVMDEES
Chain of Epidermal growth factor receptor (P00533 25-1210 T790M limits assumed): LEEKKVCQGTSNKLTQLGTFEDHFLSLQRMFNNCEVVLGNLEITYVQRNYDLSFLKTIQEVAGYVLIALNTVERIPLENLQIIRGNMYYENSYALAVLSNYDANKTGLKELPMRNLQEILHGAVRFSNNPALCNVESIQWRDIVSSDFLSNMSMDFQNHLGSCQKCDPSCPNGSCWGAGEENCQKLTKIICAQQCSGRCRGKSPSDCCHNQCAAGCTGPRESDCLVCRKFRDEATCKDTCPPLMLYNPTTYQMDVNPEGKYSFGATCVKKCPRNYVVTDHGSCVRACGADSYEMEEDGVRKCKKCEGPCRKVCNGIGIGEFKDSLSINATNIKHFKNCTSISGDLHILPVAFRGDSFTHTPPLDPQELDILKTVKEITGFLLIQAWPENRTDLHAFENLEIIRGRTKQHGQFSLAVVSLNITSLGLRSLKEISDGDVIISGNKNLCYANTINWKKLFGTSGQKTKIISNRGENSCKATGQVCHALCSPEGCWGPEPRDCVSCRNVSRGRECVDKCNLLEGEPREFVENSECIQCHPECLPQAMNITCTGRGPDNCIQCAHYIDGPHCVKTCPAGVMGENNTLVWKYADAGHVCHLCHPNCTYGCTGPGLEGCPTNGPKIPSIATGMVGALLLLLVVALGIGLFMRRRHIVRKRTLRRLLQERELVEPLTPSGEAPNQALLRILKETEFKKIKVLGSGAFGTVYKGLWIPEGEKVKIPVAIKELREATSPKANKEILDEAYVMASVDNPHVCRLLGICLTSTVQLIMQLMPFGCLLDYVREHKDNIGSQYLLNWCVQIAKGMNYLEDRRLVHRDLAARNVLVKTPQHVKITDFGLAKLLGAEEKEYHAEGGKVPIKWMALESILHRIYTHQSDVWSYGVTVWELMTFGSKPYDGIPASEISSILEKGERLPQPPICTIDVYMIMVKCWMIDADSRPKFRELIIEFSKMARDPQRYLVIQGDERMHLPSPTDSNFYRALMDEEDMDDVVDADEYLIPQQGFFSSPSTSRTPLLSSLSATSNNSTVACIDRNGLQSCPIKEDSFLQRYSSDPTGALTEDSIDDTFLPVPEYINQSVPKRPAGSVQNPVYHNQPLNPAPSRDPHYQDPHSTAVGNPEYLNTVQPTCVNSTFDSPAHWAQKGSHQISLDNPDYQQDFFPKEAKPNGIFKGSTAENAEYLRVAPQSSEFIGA

In the case of `C=CC(=O)Nc1cccc(Nc2nc(Nc3ccc(OCC(=O)NCC(=O)OC)cc3)ncc2Cl)c1`, the IC50 is 16.9 µM in [1]; 0.496 µM in data set [2]; greater than 0.1 µM in data set [3]; 0.0065 µM in data set [4]; 20.9 µM in data set [5]; 18 µM in [6].
For `C=CC(=O)Nc1cccc(Nc2nc(Nc3ccc(OCC(=O)N4CCCC4C(=O)OC)cc3)ncc2Cl)c1` (stereo not drawn), the half-maximal inhibitory concentration (IC50) in data set [1] is 4.8 µM; in [2] it was 0.196 µM; in data set [3], greater than 0.1 µM; in [4], 0.0087 µM; in [5], 19.7 µM; in data set [6] it was 6.7 µM. The Activity in [7] came out at 6.96%; in data set [8] it was 4.94%; in data set [9], 5.83%; in [10], 0.92%; in [13], 0.82%; in data set [14] it was 1.67%. Also, the Activity is 8.75% in data set [16], 7.43% in [18], 13.33% in [19] and “Non-Toxic” in data set [20]. The inhibition entry in data set [11] is “Dose-dependent effect”. For the same molecule, the result in data set [12] was Active. Further, the entries for the “Ratio IC50” value in [15] and in data set [17] were 3 and 4, respectively.
With `C=CC(=O)Nc1cccc(Nc2nc(Nc3ccc(OCC(=O)NCC(=O)O)cc3)ncc2Cl)c1`, the half-inhibitory concentration (IC50) in data set [1] was greater than 40 µM; in [2], greater than 0.5 µM; in data set [3] it was greater than 0.1 µM; in [4], 0.0112 µM; in data set [5], greater than 40 µM; in data set [6], greater than 40 µM.
Molecule `C=CC(=O)N1CCC[C@@H](n2nc(-c3ccc(Oc4ccccc4)cc3)c3c(N)ncnc32)C1` [IBRUTINIB] yielded an IC50 in [1] of 19.6 µM. Moreover, the result in [12] was Active. In addition, the Activity in data set [14] is on record as 0.73%; in data set [16], 4.06%; in data set [19], 5.75%.
In the case of `C=CC(=O)Nc1cccc(Nc2nc(Nc3ccc(OCC(=O)NC(C)C(=O)OC)cc3)ncc2Cl)c1` (stereo not drawn), the IC50 in data set [1] is 29.3 µM; in data set [2] it was greater than 0.5 µM; in data set [3], greater than 0.1 µM; in data set [4], 0.0087 µM; in data set [5] it was 40.8 µM; in data set [6], 25.2 µM.

For the origin of these results see ChEMBL document CHEMBL4229440, “Novel amino acid-substituted diphenylpyrimidine derivatives as potent BTK inhibitors against B cell lymphoma cell lines” (Bioorg Med Chem, 2018).
